From PubChem BioAssay
Lmaj promast = Leishmania major promastigote growth inhibition; AID 1063; inhibition, % at 10 µM; 9% of 200,000 active; Leishmania major promastigotes, resazurin fluorescence viability; in the data active = inhibition above about 50%;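 note: promastigotes grown with compound for 44 hours at 28 °C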
T cruzi inh = blocks replication of Trypanosoma cruzi. T. cruzi beta-gal in NIH3T3, luminescence, 90 h. inhibition, % (concentration not given with the values). 1.4% of 300,000 active;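 active = mean inhibition across valid replicates above about 55%, limit read from the data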;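 note: signal also drops with host cell toxicity which is not excluded here; 0% = plate median of DMSO wells and 100% = zero luminescence signal; higher percent means less beta-gal luminescence so fewer parasites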
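System – NIH/3T3 host cells with β-galactosidase reporter T. cruzi · Doses – single 50 nL compound addition per well in DMSO · Reagent – 5000 T. cruzi trypomastigotes/well · Medium – Low-serum DMEM with 2% FBS · Timing – ≥90 h infection period, 3 h prior cell attachment · Evaluation – parasite load inhibition, % · Technique – GalScreen luminescence, 60 min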
XBP1 UPR activ = adaptive UPR (XBP1) activation. CHO-XBP1 luciferase reporter, IRE1-XBP1 UPR activation, luminescence; percent of tunicamycin response, DMSO as zero. activation, % at 20 µM. 0.33% of 330,000 active;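 active = versus positive control, 20 µM dose yields 30% or more activation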;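 note: 100% = tunicamycin at 10 µg/mL and 0% = DMSO only wells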
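Material: CHO cell line with stable XBP1 luciferase reporter; buffer or medium: F12 medium containing 10% fetal bovine serum; compound: single point, 20 µM final compound, 1% DMSO; incubation: 6 h treatment, 37 °C; measured by: glow luminescence from Steady-Glo reagent; evaluation: activation, % of tunicamycin; control set: tunicamycin high, DMSO low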
Dynein cargo inh = dynein cargo transport inhibition | AID 1381 | 0.47% of 220,000 active | 3617.4 mouse cells, GR-EGFP nuclear translocation imaging; test concentration mostly 20 µM; stimulated with dexamethasone, 1 µM; active compounds read low | z-score, hits read low;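 active = plate z-score of nuclear minus cytoplasmic receptor signal below a set negative limit, without overly bright fluorescence or cell loss, cut at about -3.5 in these data, passing the limit was not always enough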;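 note: z-score of nuclear minus cytoplasmic ring GR-EGFP intensity difference per well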
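Schedule: 48 h induction, then 1 h compound, then 30 min agonist, 37 °C. Buffer or medium: tetracycline-free induction medium containing charcoal-stripped FBS. Reagent: 1.0 µM final dexamethasone stimulus. Evaluation: nuclear versus cytoplasmic GR-EGFP signal, averaged per well. Signal: high-content fluorescence imaging after fixation.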
CHOP UPR activ = apoptotic UPR (CHOP) activation. 0.34% of 330,000 active. CHO-CHOP luciferase reporter, luminescence; percent of tunicamycin response over DMSO baseline. activation, % at 10 µM. AID 449763;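 active = at 10 µM dose, activation of 40% or more, normalized to positive control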;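 note: 100% = tunicamycin at 10 µg/mL and 0% = DMSO alone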
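Test system: CHO CHOP reporter cells. Input: 500 CHO-CHOP cells per well. Medium: F12 with 10% FBS. Technique: luciferase luminescence. Measure: percent activation relative to tunicamycin control. Dosing: 10 µM compound, 0.5% DMSO. Timing: 16-18 h cell attachment, then 6 h compound exposure, 37 °C.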
CHOP inh = blocks CHOP induction under ER stress. CHO-K1 CHOP-promoter luciferase, tunicamycin-induced, 15-18 h. inhibition, % at 10 µM. 3.8% of 220,000 active. AID 2732;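 active = compounds that reduced the stress-induced luciferase reporter signal by more than about 70% of percent inhibition, limit read from the data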;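 note: 0% = tunicamycin plus vehicle and 100% = wells without tunicamycin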
L major 1uM = L. major promastigote growth inhibition, 1 uM repeat. inhibition, % at 1 µM. 13% of 1,100 active. shares compounds with Lmaj promast. resazurin fluorescence, 48 h;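 active = inhibition above about 50% in both repeat tests, limit read from the data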
* = called active by the depositor. The entries come from a sample that favours hits as a whole.

For COc1ccc(CCNCc2ccccc2)cc1 the results were T cruzi inh 34, XBP1 UPR activ -3 and CHOP UPR activ -1.
`CSc1ccc(CN2CCN(C(=O)Cc3ccccc3)CC2)cc1` gave T cruzi inh -11, XBP1 UPR activ 1 and CHOP UPR activ 1.
CC(=O)OCC1=C(C(=O)[O-])N2C(=O)[C@@H](NC(=O)CCC[C@@H](N)C(=O)[O-])[C@H]2SC1.[Zn+2] was read as CHOP inh -15.
Screening Cc1cc(C)nc(N2Cc3ccccc3C2=N)n1 returned Lmaj promast 50*, T cruzi inh -14, XBP1 UPR activ 1, Dynein cargo inh 0.45, CHOP UPR activ -2, CHOP inh 4 and L major 1uM -5.
Screening COC(=O)C1=C(c2ccc(OC(F)(F)F)cc2)C[C@@H]2CC[C@H]1N2C(=O)NCCOc1ccccc1Cl returned XBP1 UPR activ 0 and CHOP UPR activ 0.
`NC(=O)c1c(NC(=O)c2ccc(S(=O)(=O)N(CCCl)CCCl)cc2)sc2c1CCCCC2` gave Lmaj promast 36, Dynein cargo inh -1.2 and CHOP inh 0.
`Cc1cccc(C)c1OP(N)(=O)OCC(F)(F)F` (centres undefined) gave Lmaj promast 68*, T cruzi inh -7, XBP1 UPR activ 0, Dynein cargo inh 0.94, CHOP UPR activ 1, CHOP inh -7 and L major 1uM -3.
Screening COC(=O)C1=C(c2ccc(F)cc2F)C[C@@H]2CC[C@H]1N2C returned XBP1 UPR activ 2 and CHOP UPR activ 1.
For COc1cccc(C2(C#N)CCN(C)CC2)c1 the results were Lmaj promast -2, T cruzi inh -6, XBP1 UPR activ -1, Dynein cargo inh -0.99, CHOP UPR activ 2 and CHOP inh -4.
`Cc1ccc(C2=NC(C)(C)N3C2C3c2ccc([N+](=O)[O-])cc2)cc1` (centres undefined) gave Lmaj promast 57*, T cruzi inh 0, XBP1 UPR activ -1, Dynein cargo inh 0.34, CHOP UPR activ 0, CHOP inh 70* and L major 1uM -18.
Screening CCN1CCN(c2ccc([N+](=O)[O-])cc2C=C2C(=O)NC(=O)NC2=O)CC1 returned Lmaj promast 60*, T cruzi inh 24, XBP1 UPR activ -1, Dynein cargo inh 0.89, CHOP UPR activ -2 and CHOP inh -23.
For CCN1CC=C(c2c[nH]c3ccccc23)CC1 the results were Lmaj promast 99*, T cruzi inh -6, XBP1 UPR activ 2, Dynein cargo inh 0.17, CHOP UPR activ 2, CHOP inh -13 and L major 1uM -5.
Screening CCNC(=O)NC(=O)C(C)OC(=O)c1c(C)nn(Cc2ccccc2Cl)c1Cl (centres undefined) returned Lmaj promast 51*, T cruzi inh -1, XBP1 UPR activ 0, Dynein cargo inh -1.1, CHOP UPR activ 1, CHOP inh 26 and L major 1uM -12.
`O=C1C2CCN(CC2)C1Cc1ccc(OCCOc2ccccc2)cc1` (centres undefined) gave Lmaj promast 100*, T cruzi inh 5, XBP1 UPR activ -1, Dynein cargo inh 0.84, CHOP UPR activ 0, CHOP inh 10 and L major 1uM 97*.
Screening Cc1ccc(N2Cc3ccccc3C2=N)cc1[N+](=O)[O-] returned Lmaj promast -4, T cruzi inh -10, XBP1 UPR activ -4, Dynein cargo inh 0.23, CHOP UPR activ 2 and CHOP inh -26.
For CCCN(CCC)C1Cc2cc(OC)c(OC)cc2C1 the results were T cruzi inh 10, XBP1 UPR activ -7, CHOP UPR activ 0 and CHOP inh -20.
`COc1cccc(CNCCc2c[nH]c3ccccc23)c1OC` gave Lmaj promast 9, T cruzi inh -4, XBP1 UPR activ -3, Dynein cargo inh -0.7, CHOP UPR activ -1 and CHOP inh 9.
CCOP(=S)(NN(Cc1ccccc1)C(=O)c1ccccc1)OCC was read as Lmaj promast 89*, T cruzi inh 7, XBP1 UPR activ 1, Dynein cargo inh 0.18, CHOP UPR activ -1, CHOP inh 15 and L major 1uM -22.
Screening CCc1ccc(CN2CCN(Cc3cc(Br)ccc3O)CC2)cc1 returned Lmaj promast 81*, T cruzi inh 34, XBP1 UPR activ -4, Dynein cargo inh 0.42, CHOP UPR activ 0 and CHOP inh 3.
`COCCNC(=O)c1c(N)n(CCC(C)C)c2nc3ccccc3nc12` gave Lmaj promast 100*, T cruzi inh 15, XBP1 UPR activ 2, Dynein cargo inh -0.42, CHOP UPR activ 0 and CHOP inh 68.
For CC(C)CCNC(=O)c1c(N)n(Cc2ccc3c(c2)OCO3)c2nc3ccccc3nc12 the results were Lmaj promast 18, T cruzi inh 16, XBP1 UPR activ 5, Dynein cargo inh -0.76, CHOP UPR activ 1 and CHOP inh 36.
For COC(=O)C1=C(c2ccc(F)cc2F)C[C@@H]2CC[C@H]1N2C(=O)N1CCC(C)CC1 the results were XBP1 UPR activ -3 and CHOP UPR activ 0.
Cc1c(P(=S)(c2ccccc2)c2ccccc2)[n+]2ccccc2n1C was read as Lmaj promast 73*, T cruzi inh 9, Dynein cargo inh 0.48, CHOP inh -1 and L major 1uM -9.
For O=C1C=C2C=C[C@H]3C[C@]2(O1)[C@@H]1CCCCN13 the results were Lmaj promast 51*, T cruzi inh -23, XBP1 UPR activ -2, Dynein cargo inh -1.1, CHOP UPR activ -3, CHOP inh -21 and L major 1uM -2.
COc1cc(C(=S)N2CCOCC2)cc(OC)c1OC(=O)Cc1ccccc1 was read as Lmaj promast 5, T cruzi inh -20, XBP1 UPR activ -1, Dynein cargo inh -0.34, CHOP UPR activ 0 and CHOP inh 13.
Screening CCOC(C(=O)OCCC[N+](C)(CC)CC)(c1ccccc1)c1ccccc1 returned Lmaj promast 5, T cruzi inh 4, XBP1 UPR activ -1, Dynein cargo inh -0.028, CHOP UPR activ -1 and CHOP inh -3.
